Converted amounts (≈) assume the structure as drawn.
Key:
Staphylococcus aureus [1] = assay: Antibacterial activity against Staphylococcus aureus UC9213; assay type: functional
[2] = target: T1, Amine oxidase [flavin-containing] A (Homo sapiens, UniProt P21397); assay: Inhibition of human recombinant MAO-A expressed in yeast after 1 hr by luciferin-based luminescence assay
T1 sequence (P21397 whole entry): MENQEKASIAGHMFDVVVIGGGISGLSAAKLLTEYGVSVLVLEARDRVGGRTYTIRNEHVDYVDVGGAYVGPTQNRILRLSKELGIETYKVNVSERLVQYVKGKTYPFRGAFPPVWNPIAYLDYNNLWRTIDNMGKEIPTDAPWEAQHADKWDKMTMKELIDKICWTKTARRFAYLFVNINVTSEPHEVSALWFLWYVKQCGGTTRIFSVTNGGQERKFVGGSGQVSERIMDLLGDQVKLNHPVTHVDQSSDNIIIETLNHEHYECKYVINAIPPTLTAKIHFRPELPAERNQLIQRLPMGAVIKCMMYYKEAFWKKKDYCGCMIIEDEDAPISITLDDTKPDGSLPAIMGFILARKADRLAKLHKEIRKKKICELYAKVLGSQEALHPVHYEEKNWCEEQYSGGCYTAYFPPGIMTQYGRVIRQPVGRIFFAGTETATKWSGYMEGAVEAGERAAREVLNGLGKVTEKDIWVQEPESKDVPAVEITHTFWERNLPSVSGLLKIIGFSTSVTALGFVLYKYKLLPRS

Staphylococcus aureus [3] = assay: Antibacterial activity against Staphylococcus aureus in po dosed mouse septicemia model; assay type: functional
Staphylococcus aureus [4] = assay: Antibacterial activity against methicillin-resistant Staphylococcus aureus SAU1009; assay type: functional
Method in brief: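 MIC against MRSA strain SAU1009.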

Staphylococcus aureus [5] = assay: Antibacterial activity against methicillin-resistant Staphylococcus aureus; assay type: functional
[6] = Myelosuppression activity against human CD34-positive blood stem/progenitor cells assessed as growth inhibition after 9 to 10 days by CellTiter-Glo luminescent assay

Compound | IC50 [2] [µM] | ED50 (Staphylococcus aureus [3]) [mg/kg] | MIC (Staphylococcus aureus [4]) [µg/mL] | also measured
CC(=O)NC[C@H]1CN(c2ccc(N3C=CC(=O)CC3)c(F)c2)C(=O)O1 | 10.9 | 10 |  | MIC (Staphylococcus aureus [1]): 0.5 µg/mL (≈ 1.44 µM)
Cn1nnc(-c2ccc(-c3ccc(N4C[C@H](CO)OC4=O)cc3F)cn2)n1 [TEDIZOLID] |  |  | 0.25 (≈ 0.675 µM) | 
N#Cc1ccc(-c2ccc(N3C[C@H](CO)OC3=O)cc2F)cn1 |  |  | 0.25 (≈ 0.798 µM) | 
O=C1OCCN1c1ccc(-c2ccc(N3C[C@H](CO)OC3=O)c(F)c2F)cn1 |  |  | 0.5 (≈ 1.28 µM) | 
N#Cc1ccc(-c2ccc(N3C[C@H](CO)OC3=O)c(F)c2F)cn1 |  |  | 1 (≈ 3.02 µM) | 
Cn1nnc(-c2ccc(-c3ccc(N4C[C@H](COP(=O)(O)O)OC4=O)cc3F)cn2)n1 [TEDIZOLID PHOSPHATE] | 4 |  |  | MIC90 (Staphylococcus aureus [5]): 0.5 µg/mL; IC50 [6]: 0.2 µg/mL
O=C1O[C@@H](CO)CN1c1ccc(-c2ccc(N3CCOC3=O)nc2)c(F)c1 |  |  | 0.125 (≈ 0.335 µM) | 
O=C1C=CN(c2c(F)cc(N3C[C@H](Cn4ccnn4)OC3=O)c(F)c2F)CC1 | > 254 | 10 | 1 (≈ 2.54 µM) | 
CC(=O)NC[C@H]1CN(c2ccc(N3C=CC(=O)CC3)c(F)c2F)C(=O)O1 | > 274 | 15.9 | 1 (≈ 2.74 µM) | 

— ChEMBL document CHEMBL3286113, “New potent antibacterial oxazolidinone (MRX-I) with an improved class safety profile” (J Med Chem, 2014)
